Assay results taken from ChEMBL document CHEMBL4219253, “Positive Modulators of the N-Methyl-d-aspartate Receptor: Structure-Activity Relationship Study of Steroidal 3-Hemiesters” (J Med Chem, 2018).

Columns and labels:
[1] = target: Glutamate NMDA receptor; Grin1/Grin2a (Rattus norvegicus, UniProt P35439+Q00959); experiment: Positive allosteric modulation of recombinant rat GluN1alpha/GluN2A receptor expressed in HEK293 cells assessed as potentiation of glutamate-induced current response at holding potential -60mV by whole cell voltage clamp method; assay type: cell-based
Procedure, shortened: (§1)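 HEK293 cells transfected with GluN1-1a, GluN2A, 2B, 2C or 2D and GFP cDNA. Whole-cell voltage clamp at -60 mV, 21–25 °C, series resistance <10 MΩ compensated 80–90%. Compound co-applied with 1 µM glutamate by fast multibarrel perfusion. DMSO 1% in all solutions. […] At least four cells per point.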

Rattus norvegicus [2] = organism: Rattus norvegicus; experiment: Positive allosteric modulation of AMPAR in rat hippocampal neuron assessed as potentiation of AMPA-induced current response at 30 uM in presence of cyclothiazide by whole cell voltage clamp method relative to control
Procedure, shortened: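 Cultured hippocampal neurons, whole-cell voltage clamp at -60 mV, room temperature (21–25 °C). AMPAR current evoked by 5 µM AMPA; bath also held 10 µM cyclothiazide, 50 µM D-AP5, 10 µM bicuculline, 0.5 µM TTX. Compound co-applied by fast multibarrel perfusion. DMSO 1% in all test and control solutions. Effect expressed relative to control response.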

[3] = target: T1, Glutamate NMDA receptor; Grin1/Grin2c (Rattus norvegicus) (UniProt P35439+Q00961); experiment: Positive allosteric modulation of recombinant rat GluN1alpha/GluN2C receptor expressed in HEK293 cells assessed as potentiation of glutamate-induced current response at 30 uM at holding potential -60mV by whole cell voltage clamp method relative to control; assay type: cell-based; procedure, shortened: as §1
[4] = target: T2, Glutamate NMDA receptor; Grin1/Grin2b (Rattus norvegicus) (UniProt P35439+Q00960); experiment: Positive allosteric modulation of recombinant rat GluN1alpha/GluN2B receptor expressed in HEK293 cells assessed as potentiation of glutamate-induced current response at 30 uM at holding potential -60mV by whole cell voltage clamp method relative to control; assay type: cell-based; procedure, shortened: as §1
[5] = target: T3, Ionotropic glutamate receptor NMDA 1/2D (Rattus norvegicus) (UniProt P35439+Q62645); experiment: Positive allosteric modulation of recombinant rat GluN1alpha/GluN2D receptor expressed in HEK293 cells assessed as potentiation of glutamate-induced current response at 30 uM at holding potential -60mV by whole cell voltage clamp method relative to control; assay type: cell-based; procedure, shortened: as §1
[6] = target: T2, Glutamate NMDA receptor; Grin1/Grin2b (Rattus norvegicus); experiment: Positive allosteric modulation of recombinant rat GluN1alpha/GluN2B receptor expressed in HEK293 cells assessed as potentiation of glutamate-induced current response at 100 uM at holding potential -60mV by whole cell voltage clamp method relative to control; assay type: cell-based
Procedure, shortened: (§2)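 HEK293 cells transfected with GluN1-1a, the GluN2 subunit and GFP. Whole-cell voltage clamp at -60 mV, series resistance <10 MΩ, 80-90% compensation, room temperature (21–25 °C). Compound is co-applied with 1 µM glutamate by multibarrel fast perfusion (exchange ~10 ms). DMSO is held at 1% in all test and control solutions. Readout is % potentiation of the glutamate-evoked current.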

[7] = target: Glutamate NMDA receptor; Grin1/Grin2b (Rattus norvegicus, UniProt P35439+Q00960); experiment: Positive allosteric modulation of recombinant rat GluN1alpha/GluN2B receptor expressed in HEK293 cells assessed as potentiation of glutamate-induced current response at holding potential -60mV by whole cell voltage clamp method; assay type: cell-based
Procedure, shortened: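 HEK293 cells transfected with GluN1-1a, GluN2A, 2B, 2C or 2D and GFP cDNA. Whole-cell voltage clamp at -60 mV, 21–25 °C, series resistance <10 MΩ compensated 80–90%. Compound co-applied with 1 µM glutamate by fast multibarrel perfusion. DMSO 1% in all solutions. At least four cells per point.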

Rattus norvegicus [8] = organism: Rattus norvegicus; experiment: Positive allosteric modulation of GABAR in rat hippocampal neuron assessed as potentiation of GABA-induced current response at 30 uM in presence of cyclothiazide by whole cell voltage clamp method relative to control
[9] = target: T4, Glutamate NMDA receptor; Grin1/Grin2a (Rattus norvegicus) (UniProt P35439+Q00959); experiment: Positive allosteric modulation of recombinant rat GluN1alpha/GluN2A receptor expressed in HEK293 cells assessed as potentiation of glutamate-induced current response at 1 to 30 uM at holding potential -60mV by whole cell voltage clamp method relative to control; assay type: cell-based; procedure, shortened: as §1
[10] = target: T3, Ionotropic glutamate receptor NMDA 1/2D (Rattus norvegicus); experiment: Positive allosteric modulation of recombinant rat GluN1alpha/GluN2D receptor expressed in HEK293 cells assessed as potentiation of glutamate-induced current response at 1 to 30 uM at holding potential -60mV by whole cell voltage clamp method relative to control; assay type: cell-based; procedure, shortened: as §1
[11] = target: T2, Glutamate NMDA receptor; Grin1/Grin2b (Rattus norvegicus); experiment: Positive allosteric modulation of recombinant rat GluN1alpha/GluN2B receptor expressed in HEK293 cells assessed as potentiation of glutamate-induced current response at 30 uM at holding potential -60mV cotreated with 1 mM glutamate by whole cell voltage clamp method relative to control; assay type: cell-based
Procedure, shortened: (§3)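 HEK293 cells expressing GluN1-1a/GluN2B, whole-cell voltage clamp at -60 mV, 21–25 °C. Compound at 30 µM was given in one of three ways: co-applied with 1 µM glutamate, co-applied with 1 mM glutamate, or pre-applied before 1 mM glutamate. Delivery by fast perfusion, DMSO 1% throughout. Potentiation relative to the control glutamate response.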

[12] = target: Glutamate NMDA receptor; Grin1/Grin2c (Rattus norvegicus, UniProt P35439+Q00961); experiment: Positive allosteric modulation of recombinant rat GluN1alpha/GluN2C receptor expressed in HEK293 cells assessed as potentiation of glutamate-induced current response at holding potential -60mV by whole cell voltage clamp method; assay type: cell-based; procedure, shortened: as §1
[13] = target: Glutamate NMDA receptor (Rattus norvegicus) (UniProt P35439+Q00959+Q00960+Q00961+Q62645+Q8VHN2+Q9R1M7); experiment: Positive allosteric modulation of NMDAR in rat hippocampal neuron assessed as potentiation of NMDA-induced current response at 30 uM by whole cell voltage clamp method relative to control
Procedure, shortened: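 Native NMDARs in cultured hippocampal neurons, whole-cell voltage clamp at -60 mV, 21–25 °C. Bath also held 10 µM CNQX, 10 µM bicuculline, 0.5 µM TTX. Compound co-applied with 1 µM glutamate by fast perfusion (~10 ms exchange). DMSO 1% throughout. Potentiation relative to control glutamate response.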

[14] = target: T4, Glutamate NMDA receptor; Grin1/Grin2a (Rattus norvegicus); experiment: Positive allosteric modulation of recombinant rat GluN1alpha/GluN2A receptor expressed in HEK293 cells assessed as potentiation of glutamate-induced current response at 30 uM at holding potential -60mV by whole cell voltage clamp method relative to control; assay type: cell-based; procedure, shortened: as §1
[15] = target: T2, Glutamate NMDA receptor; Grin1/Grin2b (Rattus norvegicus); experiment: Positive allosteric modulation of recombinant rat GluN1alpha/GluN2B receptor expressed in HEK293 cells assessed as potentiation of glutamate-induced current response at 1 to 30 uM at holding potential -60mV by whole cell voltage clamp method relative to control; assay type: cell-based; procedure, shortened: as §1
[16] = target: T2, Glutamate NMDA receptor; Grin1/Grin2b (Rattus norvegicus); experiment: Positive allosteric modulation of recombinant rat GluN1alpha/GluN2B receptor expressed in HEK293 cells assessed as potentiation of glutamate-induced current response at 1 to 100 uM at holding potential -60mV by whole cell voltage clamp method relative to control; assay type: cell-based; procedure, shortened: as §2
[17] = target: Ionotropic glutamate receptor NMDA 1/2D (Rattus norvegicus, UniProt P35439+Q62645); experiment: Positive allosteric modulation of recombinant rat GluN1alpha/GluN2D receptor expressed in HEK293 cells assessed as potentiation of glutamate-induced current response at holding potential -60mV by whole cell voltage clamp method; assay type: cell-based; procedure, shortened: as §1
[18] = target: T2, Glutamate NMDA receptor; Grin1/Grin2b (Rattus norvegicus); experiment: Positive allosteric modulation of recombinant rat GluN1alpha/GluN2B receptor expressed in HEK293 cells assessed as potentiation of glutamate-induced current response at 30 uM at holding potential -60mV cotreated with 1 uM glutamate by whole cell voltage clamp method relative to control; assay type: cell-based; procedure, shortened: as §3
[19] = target: T1, Glutamate NMDA receptor; Grin1/Grin2c (Rattus norvegicus); experiment: Positive allosteric modulation of recombinant rat GluN1alpha/GluN2C receptor expressed in HEK293 cells assessed as potentiation of glutamate-induced current response at 1 to 30 uM at holding potential -60mV by whole cell voltage clamp method relative to control; assay type: cell-based; procedure, shortened: as §1
[20] = target: T2, Glutamate NMDA receptor; Grin1/Grin2b (Rattus norvegicus); experiment: Positive allosteric modulation of recombinant rat GluN1alpha/GluN2B receptor expressed in HEK293 cells assessed as potentiation of glutamate-induced current response at 30 uM at holding potential -60mV pretreated with cells followed by 1 mM glutamate addition by whole cell voltage clamp method relative to control; assay type: cell-based; procedure, shortened: as §3

Structure (SMILES): CC(=O)[C@H]1CC[C@H]2[C@@H]3CC=C4C[C@@H](OC(=O)CCCCC(=O)O)CC[C@]4(C)[C@H]3CC[C@]12C
- EC50 [1]: 8.9 µM
- Activity (Rattus norvegicus [2]): -7%
- Activity [3]: 118%
- Activity [4]: 137%
- Activity [5]: 88%
- Activity [6]: 614%
- EC50 [7]: 8.5 to 9.1 µM
- Activity (Rattus norvegicus [8]): -90%
- Emax [9]: 203%
- Emax [10]: 115%
- Activity [11]: 75%
- EC50 [12]: 10.4 µM
- Activity [13]: 138%
- Activity [14]: 192%
- Emax [15]: 157%
- Emax [16]: 151%
- EC50 [17]: 13 µM
- Activity [18]: 136%
- Emax [19]: 145%
- Activity [20]: 134%
